# Laboratory results as given in ChEMBL document CHEMBL2169827, “4-Oxo-1,4-dihydropyridines as selective CB₂ cannabinoid receptor ligands. Part 2: discovery of new agonists endowed with protective effect against experimental colitis” (J Med Chem, 2012).
# The source made the active and inactive calls. The rule behind the calls is not given here.
# Columns and labels:
# Homo sapiens = species on record: Homo sapiens; assay: Selectivity index, ratio of Ki for human recombinant CB1 receptor to KI for human recombinant CB2 receptor
# How it was run: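 Ki at hCB1 and hCB2 from [3H]-CP-55,940 competitive displacement; ratio CB1 Ki/CB2 Ki. Ki at CB1 determined only when 1 μM screen gave >60% displacement.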
# Cannabinoid receptor 2 [1] = target: T1, Cannabinoid receptor 2 (Homo sapiens, UniProt P34972); assay: Agonist activity at human recombinant CB2 receptor expressed in CHO cells membrane by [35S]-GTPgammaS assay; type: functional, cell membranes
# T1 sequence (P34972 whole entry): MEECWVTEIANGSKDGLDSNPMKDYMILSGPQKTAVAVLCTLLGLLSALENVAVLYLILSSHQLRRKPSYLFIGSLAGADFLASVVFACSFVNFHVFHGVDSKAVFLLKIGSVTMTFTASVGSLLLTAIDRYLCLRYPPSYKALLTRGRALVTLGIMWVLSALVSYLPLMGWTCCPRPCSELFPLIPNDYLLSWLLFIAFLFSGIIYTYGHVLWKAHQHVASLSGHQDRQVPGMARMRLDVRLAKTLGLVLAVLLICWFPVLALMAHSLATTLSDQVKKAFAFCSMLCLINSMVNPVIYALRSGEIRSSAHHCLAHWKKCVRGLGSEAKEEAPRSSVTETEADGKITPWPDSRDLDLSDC
# Cannabinoid receptor 1 [2] = target: T2, Cannabinoid receptor 1 (Homo sapiens, UniProt P21554); assay: Displacement of [3H]-CP55940 from human recombinant CB1 receptor expressed in CHO cells membrane at 1 uM by scintillation counting; type: cell membranes
# T2 sequence (P21554 whole entry): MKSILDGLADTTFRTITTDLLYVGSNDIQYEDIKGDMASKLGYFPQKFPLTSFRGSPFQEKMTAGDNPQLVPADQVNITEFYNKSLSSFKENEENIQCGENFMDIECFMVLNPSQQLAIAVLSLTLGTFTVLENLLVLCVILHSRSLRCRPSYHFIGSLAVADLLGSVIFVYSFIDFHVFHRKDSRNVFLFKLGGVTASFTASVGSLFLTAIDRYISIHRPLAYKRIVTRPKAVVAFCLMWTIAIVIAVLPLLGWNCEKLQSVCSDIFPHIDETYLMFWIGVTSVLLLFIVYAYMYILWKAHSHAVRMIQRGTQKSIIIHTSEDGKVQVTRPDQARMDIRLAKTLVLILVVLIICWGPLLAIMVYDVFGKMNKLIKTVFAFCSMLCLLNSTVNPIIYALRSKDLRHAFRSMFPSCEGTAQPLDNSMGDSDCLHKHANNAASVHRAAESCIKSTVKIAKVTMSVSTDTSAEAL
# How it was run: (§1)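 Competitive radioligand displacement with [3H]-CP-55,940 at human CB1 or CB2; single-point screen at 1 μM, specific displacement recorded.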
# Mus musculus [3] = assay: Anticolitis activity in TNBS-induced C57Bl6 mouse experimental colitis model assessed as reduction colitis macroscopic scores at 10 mg/kg, ip qd dosed 3 days before colitis induction; type: functional; parameters: scale not given: the % may be the effect or the level left; details: route intraperitoneal
# How it was run: (§2)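 TNBS colitis in mice; test agent given ip once daily at 10 mg/kg; mice killed three days after TNBS and colon inflammation parameters assessed; 10 mice per group, mean ± SEM, compared with TNBS plus vehicle.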
# Cannabinoid receptor 2 [4] = target: T1, Cannabinoid receptor 2; assay: Displacement of [3H]-CP55940 from human recombinant CB2 receptor expressed in CHO cells membrane at 1 uM by scintillation counting; type: cell membranes; how it was run: as §1
# Cannabinoid receptor 1 [5] = target: T2, Cannabinoid receptor 1; assay: Displacement of [3H]-CP55940 from human recombinant CB1 receptor expressed in CHO cells membrane by scintillation counting; type: cell membranes
# Cannabinoid receptor 2 [6] = target: T1, Cannabinoid receptor 2; assay: Displacement of [3H]-CP55940 from human recombinant CB2 receptor expressed in CHO cells membrane by scintillation counting; type: cell membranes
# [7] = target: MDR1 (ABCB1, P-glycoprotein) (Homo sapiens, UniProt P08183); assay: Inhibition of MDR1 expressed in MDCK2 cells at 10 uM by calcein AM accumulation assay; type: cell-based, MDCK-II; details: dog, MDCK2 cells expressing MDR1, probe calcein AM
# Chain of MDR1 (ABCB1, P-glycoprotein) (P08183 whole entry): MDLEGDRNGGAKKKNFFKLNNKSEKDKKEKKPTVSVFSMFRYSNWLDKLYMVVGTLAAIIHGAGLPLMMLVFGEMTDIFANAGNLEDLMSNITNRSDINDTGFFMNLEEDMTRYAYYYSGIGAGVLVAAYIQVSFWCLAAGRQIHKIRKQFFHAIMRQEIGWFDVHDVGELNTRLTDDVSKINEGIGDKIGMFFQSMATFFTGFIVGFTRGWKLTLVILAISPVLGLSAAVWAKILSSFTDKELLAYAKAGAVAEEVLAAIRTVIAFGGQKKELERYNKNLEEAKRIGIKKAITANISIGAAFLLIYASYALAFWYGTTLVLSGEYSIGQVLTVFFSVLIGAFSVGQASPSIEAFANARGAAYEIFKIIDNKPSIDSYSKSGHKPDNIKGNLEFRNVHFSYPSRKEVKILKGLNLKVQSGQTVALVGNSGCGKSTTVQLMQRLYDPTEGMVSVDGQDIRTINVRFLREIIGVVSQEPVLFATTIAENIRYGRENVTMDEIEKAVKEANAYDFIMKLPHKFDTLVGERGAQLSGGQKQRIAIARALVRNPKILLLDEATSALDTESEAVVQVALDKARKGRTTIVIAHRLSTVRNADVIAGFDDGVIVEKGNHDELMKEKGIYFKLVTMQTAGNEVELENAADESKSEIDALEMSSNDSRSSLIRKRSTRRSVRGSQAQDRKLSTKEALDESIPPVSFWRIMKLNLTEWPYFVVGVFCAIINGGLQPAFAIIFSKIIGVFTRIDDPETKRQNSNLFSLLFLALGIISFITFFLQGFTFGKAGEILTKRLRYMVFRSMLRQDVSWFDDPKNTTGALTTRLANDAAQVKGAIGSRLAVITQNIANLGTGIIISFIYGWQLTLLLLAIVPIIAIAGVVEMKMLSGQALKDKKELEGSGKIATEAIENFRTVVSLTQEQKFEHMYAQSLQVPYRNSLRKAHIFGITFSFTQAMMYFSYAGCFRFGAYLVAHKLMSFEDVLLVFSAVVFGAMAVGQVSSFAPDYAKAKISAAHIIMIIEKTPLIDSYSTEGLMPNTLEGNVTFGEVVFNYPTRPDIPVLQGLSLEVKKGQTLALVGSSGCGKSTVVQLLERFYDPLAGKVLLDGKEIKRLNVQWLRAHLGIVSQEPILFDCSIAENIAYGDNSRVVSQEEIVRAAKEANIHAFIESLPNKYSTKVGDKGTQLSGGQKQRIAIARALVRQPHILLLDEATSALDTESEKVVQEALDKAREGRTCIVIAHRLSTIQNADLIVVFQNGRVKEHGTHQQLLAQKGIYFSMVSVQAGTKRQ
# How it was run: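 P-gp interaction tested in MDR1-MDCKII cells via cellular uptake of calcein AM.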
# Mus musculus [8] = assay: Anticolitis activity in TNBS-induced C57Bl6 mouse experimental colitis model assessed as reduction colitis histological scores at 10 mg/kg, ip qd dosed 3 days before colitis induction (reference value: 4.9 score); type: functional; details: route intraperitoneal; how it was run: as §2
# Mus musculus [9] = assay: Effect on IL-1beta mRNA expression in TNBS-induced C57Bl6 mouse experimental colitis model at 10 mg/kg, ip qd dosed 3 days before colitis induction by real-time PCR method; type: functional, organism-based; parameters: dose 10 mg/kg; how it was run: as §2
# Mus musculus [10] = assay: Anticolitis activity in TNBS-induced C57Bl6 mouse experimental colitis model assessed as MPO activity at 10 mg/kg, ip qd dosed 3 days before colitis induction (reference value: 73.7%) score); type: functional; details: route intraperitoneal; how it was run: as §2
# [11] = Stability in human liver microsomes assessed as compound remaining at 1 uM incubated for 60 mins; type: ADME, Microsome; details: read-out: Stability
# How it was run: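 Incubation at 1 μM with human liver microsomes (0.3 mg/mL), 0 and 60 min; percent parent remaining at 60 min.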
# Mus musculus [12] = assay: Effect on TNFalpha mRNA expression in TNBS-induced C57Bl6 mouse experimental colitis model at 10 mg/kg, ip qd dosed 3 days before colitis induction by real-time PCR method; type: functional, organism-based; parameters: dose 10 mg/kg; how it was run: as §2
# [13] = Fraction unbound in human plasma at 37 degC by equilibrium dialysis method; type: ADME, cell-free
# How it was run: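 Plasma protein binding by equilibrium dialysis at 37 °C; free fraction reported.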
# [14] = Permeability from apical to basolateral side in human Caco2 cells at 10 uM incubated for 60 mins; type: ADME, cell-based; details: Caco-2, read-out: permeability
# How it was run: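 Caco-2 permeability: compound at 10 μM, samples at 0 and 60 min.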
# [15] = Intrinsic clearance in mouse liver microsomes at 1 uM; type: ADME, Microsome; details: read-out: CLH
Compound,EC50 (Cannabinoid receptor 2 [1]) [nM],Activity (Cannabinoid receptor 1 [2]) [%],Activity (Mus musculus [3]) [%],Activity (Cannabinoid receptor 2 [4]) [%],Ki (Cannabinoid receptor 1 [5]) [nM],Ki (Cannabinoid receptor 2 [6]) [nM],other results
Cc1cc(=O)c(C(=O)NC23CC4CC(CC(C4)C2)C3)cn1CC1CCOCC1,47.4,> 60,66.3,> 60,> 1000,24.1,Ratio Ki (Homo sapiens): > 10
COC(Cn1cc(C(=O)NC23CC4CC(CC(C4)C2)C3)c(=O)cc1C)OC,–,> 60,–,> 60,–,> 1000,–
CCCCCn1cc(C(=O)NC23CC4CC(CC(C4)C2)C3)c(=O)c(-c2cccc(C#N)c2)c1C,–,> 60,–,> 60,–,> 1000,–
Cc1cc(=O)c(C(=O)NC23CC4CC(CC(C4)C2)C3)cn1CC1OCCO1,–,> 60,–,> 60,–,> 1000,–
CCCCCn1cc(C(=O)NCC23CC4CC(CC(C4)C2)C3)c(=O)cc1C,53.1,> 60,55.9,> 60,> 1000,15.2,Ratio Ki (Homo sapiens): > 10
CCCCCn1cc(C(=O)NC(C)C23CC4CC(CC(C4)C2)C3)c(=O)cc1C(C)(C)C (racemic),47.1,> 60,60,> 60,548,9,–
Cc1cc(=O)c(C(=O)NC23CC4CC(CC(C4)C2)C3)cn1CCCC(F)(F)F,17.3,> 60,65.1,> 60,> 1000,0.28,Ratio Ki (Homo sapiens): > 3570
CCCCCn1cc(C(=O)NC23CC4CC(CC(C4)C2)C3)c(=O)c(-c2ccccc2)c1C,–,> 60,–,> 60,–,189,–
CCCCCn1cc(C(=O)NC23CC4CC(CC(C4)C2)C3)c(=O)c(C2CC2)c1C,88.5,> 60,–,> 60,105,13.4,–
CCCCCn1cc(C(=O)NCC2CC2)c(=O)cc1C(C)(C)C,27.8,> 60,74.9,> 60,176,14.1,Ratio Ki (Homo sapiens): > 10
CCCCCn1cc(C(=O)Nc2ccccc2)c(=O)cc1C,–,> 60,–,> 60,–,> 1000,–
CCCCCn1cc(C(=O)Nc2ccccc2)c(=O)cc1C(C)(C)C,8.3,> 60,–,> 60,87.9,9.2,–
Cc1cc(=O)c(C(=O)NC23CC4CC(CC(C4)C2)C3)cn1CCC1OCCO1,–,> 60,–,> 60,–,> 1000,–
CCCCCn1cc(C(=O)NCC2CC2)c(=O)cc1C,–,> 60,–,> 60,–,> 1000,–
CCCCCn1cc(C(=O)NC23CC4CC(CC(C4)C2)C3)c(=O)c(I)c1C,11.9,> 60,–,> 60,193,20.8,–
CCCCCn1cc(C(=O)NC(C)C)c(=O)cc1C,–,> 60,–,> 60,–,> 1000,–
CCCCCn1cc(C(=O)NC23CC4CC(CC(C4)C2)C3)c(=O)c(-c2ccc(CC)cc2)c1C,39.9,> 60,–,> 60,> 1000,54.3,–
Cc1cc(=O)c(C(=O)NC23CC4CC(CC(C4)C2)C3)cn1CCC1CCOCC1,–,> 60,–,> 60,–,196,–
C/C=C\n1cc(C(=O)NC23CC4CC(CC(C4)C2)C3)c(=O)cc1C,–,> 60,–,> 60,–,> 1000,–
CCCCCn1cc(C(=O)NC23CC4CC(CC(C4)C2)C3)c(=O)c(-c2cccc(C(C)=O)c2)c1C,–,> 60,–,> 60,–,> 1000,–
COCCCn1cc(C(=O)NC23CC4CC(CC(C4)C2)C3)c(=O)cc1C,–,> 60,–,> 60,–,> 1000,–
CCCCCn1cc(C(=O)NC2C3CC4CC(C3)CC2C4)c(=O)cc1C(C)(C)C (stereo unspecified),452,> 60,51.5,> 60,562,9.6,–
CCCCCn1cc(C(=O)NC23CC4CC(CC(C4)C2)C3)c(=O)c(-c2ccncc2)c1C,114,> 60,61.4,> 60,> 1000,36.5,"inhibition at 10 µM [7]: 33.7%; Activity (Mus musculus [8]): 3.1; Activity (Mus musculus [9]): inactive; Ratio Ki (Homo sapiens): > 10; Activity (Mus musculus [10]): 34.1%; remaining at 1 h, 1 µM [11]: 1%; Activity (Mus musculus [12]): inactive; fraction unbound [13]: 0.07; Papp A→B at 1 h, 10 µM [14]: 49.9 ×10⁻⁶ cm/s; microsomal CLint at 1 µM [15]: > 200 µL/min/mg"
CCCCCn1cc(C(=O)NC(C)C23CC4CC(CC(C4)C2)C3)c(=O)cc1C (racemic),84.2,> 60,74.9,> 60,> 1000,6.4,Ratio Ki (Homo sapiens): > 10
CCCCCn1cc(C(=O)NC2CCCCC2)c(=O)cc1C,49.9,> 60,74.9,> 60,> 1000,24.4,Ratio Ki (Homo sapiens): > 10
CCCCCn1cc(C(=O)NC23CC4CC(CC(C4)C2)C3)c(=O)cc1C(C)(C)C,–,–,19.3,–,–,–,"inhibition at 10 µM [7]: 94.5%; remaining at 1 h, 1 µM [11]: 1%; fraction unbound [13]: 0.01; Papp A→B at 1 h, 10 µM [14]: 9.8 ×10⁻⁶ cm/s; microsomal CLint at 1 µM [15]: > 200 µL/min/mg"
CCCCCn1cc(C(=O)NC2C3CC4CC(C3)CC2C4)c(=O)cc1C (stereo unspecified),38.4,> 60,74.9,> 60,> 1000,0.26,Ratio Ki (Homo sapiens): > 3850
CCCCCn1cc(C(=O)NN2CCCCC2)c(=O)cc1C,–,> 60,–,> 60,–,> 1000,–
CCCCCn1cc(C(=O)NCC23CC4CC(CC(C4)C2)C3)c(=O)cc1C(C)(C)C,49.2,> 60,62.2,> 60,> 1000,10.2,–
CCCCCn1cc(C(=O)NC23CC4CC(CC(C4)C2)C3)c(=O)c(-c2ccc(C)cc2)c1C,–,> 60,–,> 60,–,> 1000,–
